We go through 94 molecules from ChEMBL document CHEMBL4513216, “Probing the Open Global Health Chemical Diversity Library for Multistage-Active Starting Points for Next-Generation Antimalarials” (ACS Infect Dis, 2020).

Molecules are shown by their SMILES.

The nature of the data set: Toxicity liver stage against HepG2, at 10uM. It counts as cell-based. Details: test concentration 10 uM, cell line HepG2-A16-CD81EGFP. The settings on record: human, HepG2-A16-CD81EGFP cells; read-out: INHIBITION
Put shortly:
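Uninfected HepG2-A16-CD81EGFP cells, 3 × 10^3 per well, 1536-well, plated on prespotted compound at 10 μM final, parasite-free screening media added to match infected plates; puromycin 10 μM positive, DMSO 0.5% negative; run in parallel with 48 h PbLuc assay at 37 °C, 5% CO2; viability by CellTiter-Glo luminescence, normalized to controls.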
With `NC(=O)Cn1ccc(O)c(Cc2ccc(Cl)cc2Cl)c1=O`, the cytotoxicity at 10 µM came to 8.85%. `Cc1nc(C)c(CN2CCOC[C@H](Oc3ccccc3)C2)s1`: the cytotoxicity at 10 µM was found to be 7.53%.

Consider `Nc1nc2c(c3c1C(=O)NC3=O)CCCC2`, for which the cytotoxicity at 10 µM was found to be 10.2%. The figure for `Cc1ccnc(SCC(=O)Nc2csc3nc(=O)c(C)nn23)n1` is 12.2%. With `O=C(CNC(=O)c1cnccn1)Nc1ncc[nH]1`, the cytotoxicity at 10 µM is -43.4%. Consider `O=C1CSC(c2ccc(F)c(Cl)c2)c2c(n(C3CCOCC3)[nH]c2=O)N1` (centres undefined), for which the cytotoxicity at 10 µM worked out at 3.4%. For `CC(=O)Nc1cccc2c1ccn2CC(=O)Nc1n[nH]c(CC(C)C)n1` the value was -0.473%; for `Cc1cc(=O)[nH]c(-n2nc(C)c(CCC(=O)NCc3cccs3)c2C)n1`, 10.3%. For `Cc1cc(S(=O)(=O)N2CCC(N3CCC(O)C3)CC2)c(Cl)cc1Cl` (centres undefined) the value was 0.944%; for `O=C(NC[C@H]1C[C@@H]2CN(C(=O)c3ccno3)C[C@@H]2O1)C1CCC1`, -5.21%. For `CCN1CC2(CC1=O)CN(C(=O)c1cccs1)CCN(C(=O)N(C)C)C2` (centres undefined) the value was 2%; for `O=C(Nc1cnn(COc2ccc(F)cc2Cl)c1)C1CC1`, -10.6%. Turning to `Cc1nnc(SCC(=O)NCc2ccc3c(c2)CCC(=O)N3)s1`, the cytotoxicity at 10 µM is -5.03%. Regarding `Cc1csc(NC(=O)c2cnc(C3CCCN(C)C3)cn2)n1` (centres undefined), the cytotoxicity at 10 µM is -21.3%.

With `O=C(c1cnccn1)N1CCCC(Cc2cccc3ncccc23)C1` (centres undefined), the cytotoxicity at 10 µM was 12%.

Turning to `COc1cc(CNc2cnn(C(C)(C)C)c(=O)c2Cl)ccn1`, the cytotoxicity at 10 µM amounted to 55.9%. On to `Cc1ccc(-c2nc(CC(=O)NCC3CCOC3)cs2)o1` (centres undefined), for which the cytotoxicity at 10 µM is -43%. For `Cc1nc(-c2ccccc2)ccc1C(=O)N1CCN(CCO)CC1`, the cytotoxicity at 10 µM was -53.9%. As for `CC(C)C(NCc1ccc(Cn2cncn2)cc1)c1ccc(F)cn1` (centres undefined), the cytotoxicity at 10 µM was -0.593%. For `Cn1ccc(N2CCCC(NC(=O)c3ccsc3)C2=O)n1` (centres undefined) the value was -3%; for `Cc1cnn(C2CN(CC(O)COc3ccc(C#N)cc3)C2)c1` (centres undefined), 1.81%.

Consider `N#Cc1ccc(NCC(=O)Nc2ncn(Cc3cccnc3)n2)cc1`, for which the cytotoxicity at 10 µM is 7.65%. With `N#Cc1csc(CN(CC(=O)N2CCCC2)CC2CCCO2)c1` (centres undefined), the cytotoxicity at 10 µM was -6.26%. For `COc1ccc(CNC(C)c2ccc(Cl)c(Cl)c2)c(OC)c1OC` (centres undefined) the value was 14.2%; for `Cc1noc(C)c1CN1CCC(c2nc3cc(Cl)ccc3o2)CC1`, -4.22%; for `O=S(=O)(NCCCN1CCCC1)c1cc(F)cc(F)c1`, 8.84%. For `CCOCCC1(C(=O)N2CCCC(c3ncc[nH]3)C2)CCCC1` (centres undefined), the cytotoxicity at 10 µM was -1.7%. Regarding `Cc1ccsc1CN(C)c1nc2c(cnn2C(C)(C)C)c(=O)[nH]1`, the cytotoxicity at 10 µM worked out at 33.3%. The figure for `N#Cc1nccnc1N1CCC(OCCCc2ccccc2)C1` (centres undefined) is 4.31%.

Consider `CCCN(CCC)S(=O)(=O)c1cc(NC(C)=O)ccc1C`, for which the cytotoxicity at 10 µM was -148%. As for `CCOc1ccc(OCC)c(NCc2cc(C)on2)c1`, the cytotoxicity at 10 µM was -40.1%. With `FC(F)(F)c1cccc(N2CCC(NCc3cccnc3)CC2)c1`, the cytotoxicity at 10 µM is -64.5%. For `Cc1cc(NC(=O)NC2CCN(C(C)C)CC2)c2ncccc2c1` the value was 9.67%; for `Cn1cc(CCNCC2CNc3ccnn3C2)cn1` (centres undefined), 3.34%. Turning to `Cc1cccc(NCc2ncc(C(C)(C)C)o2)c1`, the cytotoxicity at 10 µM turned out to be 24.3%. In the case of `O=C(CCc1ccccc1)N1CCCCC1C1OCCO1` (centres undefined), the cytotoxicity at 10 µM was -45.1%.

Turning to `COc1ncccc1CN1Cc2nccn2CC(CN2CCCC2)C1` (centres undefined), the cytotoxicity at 10 µM is -103%. The figure for `O=C(CC1CC1)N[C@@H]1CN(C(=O)c2ccoc2)C[C@@H]2CCCO[C@@H]21` is -104%.

With `COCC(=O)N1CCCC2(CCN(c3ccccc3)C2=O)C1` (centres undefined), the cytotoxicity at 10 µM was -74.3%. In the case of `CC(C)Nc1ncnc2c1CCN(C(=O)c1ccc[nH]1)CC2`, the cytotoxicity at 10 µM was -77.6%. For `CCC1=N[C@@]2(CC[C@@H]3CN(C(=O)NCc4ccccc4C)C[C@@H]32)C(=O)N1` the value was -71.1%.

Consider `O=S(=O)(c1ccccc1)N1CCC2(CCCN2CC2CCCC2)C1` (centres undefined), for which the cytotoxicity at 10 µM was determined as 4.4%. The figure for `COc1ccc(C)cc1-n1c(COC(C)C)n[nH]c1=O` is 6.42%; for `Cn1ncc(N2CCOC(CCNC(=O)NC(C)(C)C)C2)cc1=O` (centres undefined) it is 22.6%; for `CCc1ccc(CCNc2ncnc3c2CCN(C(=O)C2CC2)C3)cc1` it is 36.9%. The figure for `CCOCCC(=O)Nc1cc(C(N)=O)ccc1N1CCCC(C)C1` (centres undefined) is -43%; for `O=C(CCn1cncn1)N1CCCC(CO)(CCCc2ccccc2)C1` (centres undefined) it is 4.25%; for `c1cc(-c2nc3c(c(NCCn4ccnn4)n2)CCNCC3)ccn1` it is -56.4%.

Consider `CC(C)c1cc(N2CCC(C(C)N3CCCC3)CC2)n2nccc2n1` (centres undefined), for which the cytotoxicity at 10 µM is -1.86%. As to `CN1CCCC1CCn1ccnc1-c1ccc2ccccc2n1` (centres undefined), the cytotoxicity at 10 µM stood at 0.0773%. The figure for `CC(C)[C@@H]1CN(C(=O)c2ccc3c(c2)CCCO3)C[C@H]1NS(C)(=O)=O` is -6.53%; for `CCc1cn[nH]c1C1CCN(c2cc(C)c3ccc(OC)cc3n2)CC1` it is 18.7%; for `Cc1[nH]c2ccccc2c1CCNc1ncnc2c1CCNCC2` it is -37.5%. For the molecule `COc1ccc(F)c(CN2CCCC(O)(CNCC(C)(C)C)C2=O)c1` (centres undefined), the cytotoxicity at 10 µM turned out to be 12.2%. For `Cc1nc2c(c(N3CCCC(OCc4ccccn4)C3)n1)CCNCC2` (centres undefined) the value was 0.383%; for `CCCn1ncc(C2CC(=O)NCc3nc4cc(C)ccn4c32)c1C` (centres undefined), -3.21%.

For `Cn1ncc(N2CCC(CNC3CC(C)(C)CC(C)(C)C3)C2)cc1=O` (centres undefined), the cytotoxicity at 10 µM is -10.4%. Regarding `CCN1CC2(CCC1=O)CCN(C(=O)C(O)c1cccc(Cl)c1)CC2` (centres undefined), the cytotoxicity at 10 µM came out at 0.636%. The figure for `CN(CC1(CO)CCCC1)c1nc2c(c(=O)[nH]1)Cc1ccccc1OC2` is 11.7%. The figure for `CCCn1ncc(CN2CCCC(C(=O)c3ccc(Cl)cc3C)C2)c1C` (centres undefined) is -6.35%. The figure for `CSc1ncc(CNCC2(N3CCCCC3)Cc3ccccc3C2)cn1` is 5.07%; for `CCN1CCN(C(=O)c2ccc3c(c2)NC(=O)CN3)[C@H]2CS(=O)(=O)C[C@H]21` it is -52.9%; for `CCc1nnc(CN(C)Cc2cccc(C(=O)Nc3nccs3)c2)o1` it is -2.97%. For the molecule `CC[C@H](C)[C@@H](CO)NC(C)Cc1ccc(Cl)cc1` (some centres undefined), the cytotoxicity at 10 µM was -10.6%. For `Cc1cccc(C2CC(=O)Nc3c2c(=O)[nH]n3C(C)C)c1` (centres undefined) the value was -3.33%; for `CC(=O)Nc1cccc(-c2ccccc2CCN)c1`, -5.85%. For `CCn1nc(C)c(CCNC(=O)c2cccc(-n3cccn3)c2)c1C` the value was -12.9%; for `CCCOC(C)Cn1ccc2[nH]c(=O)c(C#N)cc2c1=O` (centres undefined), 7.39%; for `CCCc1cc(CNC2CCN(c3cc(C)nc(N)n3)CC2)on1`, -6.17%. For `CCN(CC)CCCN1CCN(c2nc(C)cnc2C)CC1` the value was -31%; for `Nc1cc2c(nn1)CCN(C(=O)CCCC1CCCCC1)C2`, -0.0113%; for `CCNc1cc2c(nn1)CCN(C(=O)c1cc3cccc(C)c3o1)C2`, -8.06%.

Consider `CCc1nc(C2CCCN2Cc2noc(Cc3ccccc3)n2)no1` (centres undefined), for which the cytotoxicity at 10 µM came to 1.29%. The figure for `CC(C)(C)n1cc(C(=O)N2CCN(Cc3ccccc3F)CC2)cn1` is 10.6%. For `Cc1nc(C)n(CC2CCCN(c3ncnc4sccc34)C2)n1` (centres undefined) the value was 36.2%; for `Cc1cc(N2CCC(Cc3ccccc3)CC2)nc(-c2ccncc2)n1`, -2.68%; for `O=C(c1ccoc1)N1CCOC2(COCCN(CC3CC3)C2)C1` (centres undefined), 7.57%. The figure for `Cc1cc(CN2C[C@@H]3CCCO[C@@H]3[C@H](N(C)C(C)C)C2)no1` is 2.44%. Turning to `COc1ccc(CNC(C)c2cccc(Br)c2)c(OC)c1OC` (centres undefined), the cytotoxicity at 10 µM worked out at 9.75%. For `CCc1ccc(S(=O)(=O)N2Cc3c(CN(C)C)nn(C)c3C2)cc1` the value was -106%; for `CC(C)Nc1nc2c(cc1C(=O)NCC1CC1)CCN(CC1CC1)CC2`, 46.5%.

For `CC(C)COCc1cncc2c1CCN(Cc1cnn(C)c1)C2`, the cytotoxicity at 10 µM was -7.96%. The figure for `O=C(Nc1cccc(CNCc2csc(Br)c2)c1)C1CC1` is 7.97%. Turning to `COc1cc(N2C[C@H]3CCC[C@@H](CN4CCOCC4)[C@H]3C2)ncn1`, the cytotoxicity at 10 µM was -71.5%.

For the molecule `CC(C)N1CCCn2c(nc(CNC(=O)c3nccn3C)cc2=O)C1`, the cytotoxicity at 10 µM came to 2.84%. For `O=C(NCc1cccnc1)[C@@H]1CC[C@@H]2[C@@H](CCN2c2ncc(F)cn2)O1` the value was -44.6%. For the molecule `c1ccc(COC[C@@H]2CCC[C@@]23CNCCO3)nc1`, the cytotoxicity at 10 µM was -105%. The figure for `Cc1cncc(C(=O)N2CCO[C@H]3[C@H](Oc4ccccn4)CC[C@@H]32)c1` is -115%.

As to `O=C(NCc1cccnc1)[C@@H]1C[C@H]2[C@H](CCN2c2ncccn2)O1`, the cytotoxicity at 10 µM is -66.6%. With `O=C(c1cc(C2CC2)on1)N1C[C@@H]2COC[C@]2(COc2cccnc2)C1`, the cytotoxicity at 10 µM is -89.7%.

For `Cn1nccc1-c1nc2c(cc1C(=O)O)CCN(C(=O)C1CC1)CC2`, the cytotoxicity at 10 µM is -143%. As for `Fc1cnc(N2CCOC3(CCN(Cc4ccsc4)CC3)C2)nc1`, the cytotoxicity at 10 µM came out at 2.6%.

Regarding `CCNCCc1nc2cc(F)ccc2[nH]1`, the cytotoxicity at 10 µM worked out at 5.18%.

Consider `COC1[C@@H]2CC[C@H]1CN(c1nc(C)nc3sccc13)C2` (some centres undefined), for which the cytotoxicity at 10 µM came to 34%.
